Measurements published in publication PMC8895471 (Oncology Letters, 2022).

Legend:
Type in all cases: cell-based, human
[1] = tested on: AsPC-1 cells; test: Apoptosis assay using Annexin V/PI double staining; conditions: AsPC-1, 2 µM PNA, 48 h; untreated control 7%; mean of n=3
Method in brief: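 AsPC-1 cells (5×10^5) were seeded in six-well plates and transfected the next day with PNAs using lipofectamine, then incubated for 48 h. Adherent and floating cells were harvested by trypsinization, washed, and resuspended in ice-cold binding buffer with FITC-Annexin V and PI. Cells were stained 15 min at room temperature in the dark and analysed by flow cytometry. Data are mean ± standard error, n=3.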

[2] = tested on: mutant KRAS gene expression (mRNA) in AsPC-1 cells; test: KRAS expression profile by quantitative real-time PCR; conditions: AsPC-1, 2 µM or 4 µM PNAs, 48 h, normalised to GAPDH, n=3
[3] = tested on: AsPC-1 cells; test: Cytotoxicity / viability, XTT assay; conditions: AsPC-1, 10, 15 or 20 µM gemcitabine, 48 h
[4] = tested on: RAS protein in AsPC-1 cells; test: Western blot analysis of RAS protein; conditions: AsPC-1, PNA-treated 48 h, band intensity of three blots
Method in brief: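 AsPC-1 cells were treated with PNAs for 48 h, then lysed 20 min on ice in RIPA buffer with protease inhibitor and cleared at 13,000 rpm, 10 min, 4 °C. 20 µg protein per lane was resolved by SDS-PAGE and transferred by semi-dry blotting. Blots were blocked 1 h in 5% milk/TBST, probed overnight with anti-Ras antibody, then with peroxidase-conjugated secondary 1 h at room temperature. GAPDH served as reference.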

Row | Molecule | apoptosis (percentage of apoptotic cells) [1] [%] | effect on mutant KRAS gene expression (mRNA, RT-qPCR) [2] | cell viability (XTT) [3] | RAS protein levels (western blot) [4]
1 | CTDCGCCDTCDGCTCCD-KKK [PNA3] | 20 | dose-dependent and have a significant effect |  | 
2 | Nc1ccn([C@@H]2O[C@H](CO)[C@@H](O)C2(F)F)c(=O)n1 [Gemcitabine] |  |  | total death with no dose response | 
3 | CTACGCCATCAGCTCCA-KKK [PNA1] | 18 | weaker effect of PNA1 at 4 µm compared to PNA1 at 1 µM |  | decrease in total RAS protein levels
4 | CTDCpGCCDTCpDGCTCCpD [PNA14] | 20 | dose-dependent and have a significant effect |  | 
